Here are results for 1 molecule from ChEMBL document CHEMBL1137650, “An OXA-66/OXA-51-like carbapenemase and possibly an efflux pump are associated with resistance to imipenem in Acinetobacter baumannii” (2007).

In brackets after ≈: the same amount, converted by molar mass.

In one assay the test system is Acinetobacter baumannii. In words: Antibacterial activity against imipenem-resistant Acinetobacter baumannii abh39 by broth dilution method. The format is functional. The gist of the method: (§1)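 Clinical isolates were collected at three Taiwan hospitals (1993–2003) and grown in tryptic soy broth at 37°C for 18 h. MIC by broth dilution following CLSI recommendations.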
In general terms: Dilution methods test growth across graded concentrations, often in twofold steps.
By MIC is commonly meant the smallest concentration in the dilution series that meets the test's criterion for growth inhibition. On to `CO/N=C(\C(=O)N[C@@H]1C(=O)N2C(C(=O)[O-])=C(C[N+]3(C)CCCC3)CS[C@H]12)c1csc(N)n1` [CEFEPIME], for which the MIC was 256 µg/mL (≈ 533 µM).

A further assay deals with Acinetobacter baumannii. In words: Antibacterial activity against imipenem-resistant Acinetobacter baumannii abh14 by broth dilution method. The assay is classed as functional. The gist of the method: as §1
As to `CO/N=C(\C(=O)N[C@@H]1C(=O)N2C(C(=O)[O-])=C(C[N+]3(C)CCCC3)CS[C@H]12)c1csc(N)n1` [CEFEPIME], the lowest concentration to inhibit growth (MIC) was 256 µg/mL (≈ 533 µM).

In a further assay the test system is Acinetobacter baumannii. Kind of assay: Antibacterial activity against imipenem-resistant Acinetobacter baumannii abh18 by broth dilution method. The format is functional. An outline of the steps: as §1
As for `CO/N=C(\C(=O)N[C@@H]1C(=O)N2C(C(=O)[O-])=C(C[N+]3(C)CCCC3)CS[C@H]12)c1csc(N)n1` [CEFEPIME], the MIC came to 256 µg/mL (≈ 533 µM).

A further assay concerns Acinetobacter baumannii. In words: Antibacterial activity against imipenem-resistant Acinetobacter baumannii abh20 by broth dilution method. The assay is classed as functional. An outline of the steps: as §1
`CO/N=C(\C(=O)N[C@@H]1C(=O)N2C(C(=O)[O-])=C(C[N+]3(C)CCCC3)CS[C@H]12)c1csc(N)n1` [CEFEPIME] registered an MIC of 256 µg/mL (≈ 533 µM).

Another assay deals with Acinetobacter baumannii. Kind of assay: Antibacterial activity against imipenem-resistant Acinetobacter baumannii abh26 by broth dilution method. The assay is classed as functional. The gist of the method: as §1
As for `CO/N=C(\C(=O)N[C@@H]1C(=O)N2C(C(=O)[O-])=C(C[N+]3(C)CCCC3)CS[C@H]12)c1csc(N)n1` [CEFEPIME], the lowest concentration to inhibit growth (MIC) was 256 µg/mL (≈ 533 µM).

The test system of a further assay is Acinetobacter baumannii. Kind of assay: Antibacterial activity against imipenem-susceptible Acinetobacter baumannii ab3 by broth dilution method. The assay is classed as functional. The gist of the method: as §1
Molecule `CO/N=C(\C(=O)N[C@@H]1C(=O)N2C(C(=O)[O-])=C(C[N+]3(C)CCCC3)CS[C@H]12)c1csc(N)n1` [CEFEPIME] yielded an MIC of 6 µg/mL (≈ 12.5 µM).

In the next assay the test system is Acinetobacter baumannii. Kind of assay: Antibacterial activity against imipenem-resistant Acinetobacter baumannii abh29 by broth dilution method. The format is functional. An outline of the steps: as §1
Turning to `CO/N=C(\C(=O)N[C@@H]1C(=O)N2C(C(=O)[O-])=C(C[N+]3(C)CCCC3)CS[C@H]12)c1csc(N)n1` [CEFEPIME], the lowest concentration to inhibit growth (MIC) was 96 µg/mL (≈ 200 µM).

For another assay, the system named is Acinetobacter baumannii. In words: Antibacterial activity against imipenem-resistant Acinetobacter baumannii abh36 by broth dilution method. The format is functional. The gist of the method: as §1
`CO/N=C(\C(=O)N[C@@H]1C(=O)N2C(C(=O)[O-])=C(C[N+]3(C)CCCC3)CS[C@H]12)c1csc(N)n1` [CEFEPIME] yielded an MIC of 256 µg/mL (≈ 533 µM).
